Laboratory results reported in ChEMBL document CHEMBL1156477, “Small-molecule-mediated rescue of protein function by an inducible proteolytic shunt” (Proc Natl Acad Sci U S A, 2007).
Calls of active or inactive are those of the source. No cut-off for these calls is given here.

System: SYF
Experiment: Effect on proliferation of mouse SYF cells expressing FRB3-ubiquitin-C-v-src construct at 100 nM after 24 hsr by MTT assay
Format: functional, cell-based
Procedure, shortened: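 SYF cells (DMEM/10% FBS, 37°C, 5% CO2) transfected via FuGENE-6 with construct 1 plus v-Src cleavage construct; after 24 h expression, trypsinized, ~1 × 10^4 cells replated with rapamycin (100 nM) or DMSO; MTT proliferation assay performed after a further 24 h.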

For `CO[C@H]1C[C@@H]2CC[C@@H](C)[C@@](O)(O2)C(=O)C(=O)N2CCCC[C@H]2C(=O)O[C@H]([C@H](C)C[C@@H]2CC[C@@H](O)[C@H](OC)C2)CC(=O)[C@H](C)/C=C(\C)[C@@H](O)[C@@H](OC)C(=O)[C@H](C)C[C@H](C)/C=C/C=C/C=C/1C`, the Activity was “Active”.
